SUMO1-SIM PPI – SUMO1-SIM interaction modulation. SUMO1 binding to a labelled peptide, TR-FRET, 1 h. inhibition, % at 20 µM. hit rate 0.33% among 360,000. AID 602429; in the data active = inhibition above about 37%
LMPTP block – LMPTP (human) inhibition; inhibition, % at 20 µM; AID 651560; recombinant LMPTP-A, OMFP fluorogenic substrate, fluorescence intensity; P24666; hit rate 0.22% among 360,000;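 active = compounds that cut the enzyme signal by at least half of the control window in the single-dose screen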;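 also: plate controls were DMSO wells with enzyme plus substrate for no effect and substrate without enzyme for full effect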
Target sequence (P24666 whole entry, looked up): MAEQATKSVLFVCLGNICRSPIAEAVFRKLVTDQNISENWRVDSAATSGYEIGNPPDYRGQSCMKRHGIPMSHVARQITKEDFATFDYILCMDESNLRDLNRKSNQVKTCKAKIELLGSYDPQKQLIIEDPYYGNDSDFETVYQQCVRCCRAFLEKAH
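Material: LMPTP-A; amount: 0.625 nM enzyme; doses: single 20 µM dose; times: reaction 50 min, room temperature, dark; technique: fluorescence intensity of OMFP turnover product; benchmarks: no-enzyme and uninhibited controls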
CSN deneddyl inh – blocks human CSN-mediated cullin deneddylation | Q92905 | Purified CSN, SCF-Nedd8-OG deneddylation, fluorescence polarization | inhibition, % at 12.5 µM | hit rate 0.38% among 360,000;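 active = pattern-corrected inhibition above about 35%, with an unprinted fluorescence ratio check between 0.5 and 1.5, limit read from the data, passing the limit was not always enough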;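 also: 0% = enzyme with substrate and 100% = substrate without enzyme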
Target sequence (Q92905 whole entry, looked up, one chain of several): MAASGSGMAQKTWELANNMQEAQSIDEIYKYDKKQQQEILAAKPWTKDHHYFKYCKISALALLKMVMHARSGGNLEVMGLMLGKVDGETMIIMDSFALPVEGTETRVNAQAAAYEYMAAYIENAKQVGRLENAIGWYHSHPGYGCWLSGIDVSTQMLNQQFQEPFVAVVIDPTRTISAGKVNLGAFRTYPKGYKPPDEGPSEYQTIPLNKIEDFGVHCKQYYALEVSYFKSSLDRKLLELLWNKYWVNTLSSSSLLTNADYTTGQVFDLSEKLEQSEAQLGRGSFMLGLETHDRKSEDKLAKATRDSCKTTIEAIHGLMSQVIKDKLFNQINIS
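Schedule: reaction 90 min, room temperature / Assay system: HEK293T-derived human Csn5 enzyme / Input: Csn5 at 0.24 nM final / Measure: inhibition of Csn5 cleavage, % / Control set: substrate-only high control, full reaction low control / Technique: fluorescence polarization of the substrate / Buffer or medium: Tris/NaCl/DTT buffer, pH 7.5 / Reagent: SCFSkp2-Nedd8OG substrate at 10 nM final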
Scp1 inh – inhibitors of human Scp-1 phosphatase; Q9GZU7; Recombinant Scp1, phosphopeptide, malachite green phosphate absorbance; inhibition, % at 20 µM; hit rate 0.88% among 340,000;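 active = inhibition above about 50% at 20 µM, limit read from the data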;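 also: plate controls were DMSO wells with enzyme for no effect and wells lacking enzyme for full effect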
Target sequence (Q9GZU7 76-261 limits assumed): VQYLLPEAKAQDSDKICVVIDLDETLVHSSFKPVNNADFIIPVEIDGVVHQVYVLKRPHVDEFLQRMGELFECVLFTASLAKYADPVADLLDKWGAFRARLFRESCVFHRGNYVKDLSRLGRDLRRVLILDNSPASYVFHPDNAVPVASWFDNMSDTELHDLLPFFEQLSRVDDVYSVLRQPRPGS
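Incubation: 45 min enzyme reaction at room temperature / System: truncated SCP-1 phosphatase (76-261aa) / Reagent: Phospho 17-mer peptide substrate / Buffer or medium: Acidic Tris acetate buffer with magnesium and detergent / Signal: absorbance at 630 nm / Doses: one concentration, 20 µM, with 1.0% DMSO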
DNMT1 inh – DNMT1 (human) enzyme inhibition | hit rate 0.83% among 360,000 | AID 588458 | P26358 | DNMT1 molecular beacon, Hinp1I cleavage, fluorescence | inhibition (reported as % activation of signal), % at 10 µM; in the data active = inhibition above about 50%
STEP inh – inhibitors of human striatal-enriched phosphatase STEP | P54829 | recombinant STEP, OMFP fluorogenic substrate, fluorescence | inhibition, % at 20 µM | hit rate 0.25% among 360,000 | AID 588621;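 active = inhibition at 20 µM, scaled per plate between control wells, above about 37%, limit read from the data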;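 also: 0% = DMSO with enzyme and substrate and 100% = substrate only without enzyme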
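Also added – OMFP at 25 µM · Test system – STEP tyrosine phosphatase · Technique – FITC-channel fluorescence of OMFP product · Schedule – 20 min at room temperature, dark · Evaluation – control-normalized % inhibition with plate pattern correction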
DNMT1 interf DR – beacon fluorescence artifact, dose response counter-screen. shares compounds with DNMT1 inh. molecular beacon fluorescence, spectral interference counter-screen. IC50, µM. 200 tested, under 10 active; call rule not given here
DNMT1 inh conf – DNMT1 inhibition confirmation, single concentration; hit rate 8% among 2,300; inhibition, % at 10 µM; DNMT1 molecular beacon HinP1I cleavage, fluorescence; shares compounds with DNMT1 inh; AID 602385;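 active = average inhibition of at least 30% in the single-concentration confirmation test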
DNMT1 interf – beacon fluorescence artifact counter-screen | shares compounds with DNMT1 inh | AID 602387 | activation (fluorescence interference), % at 10 µM | hit rate 1% among 2,300 | DNMT1 molecular beacon spectral interference counterscreen, fluorescence 485/520;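 active = activation of at least 30% at 10 µM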;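 also: DNMT1 catalytic domain with a HinP1I cleavage step and a FAM/dabcyl DNA beacon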
* marks the source's active call; other numbers are inactive results. Compounds with a hit are over-represented: about 1.9% of the library has one in this group of screens.

What do the screens show for `CCc1nc(NCc2cccs2)c2nnn(Cc3ccccc3)c2n1`?
SUMO1-SIM PPI: 1; LMPTP block: -3; CSN deneddyl inh: 7; DNMT1 inh: 67*; STEP inh: 4; DNMT1 inh conf: 0; DNMT1 interf: 4

How did O=C(Nc1cccc(-c2cn3ccccc3n2)c1)c1ccccc1 do in these assays?
SUMO1-SIM PPI: 0; LMPTP block: 7; CSN deneddyl inh: -6; Scp1 inh: 0; DNMT1 inh: 6; STEP inh: -1

What do the screens show for `Cc1ccc(C2C(/C=C3/SC(=S)NC3=O)=C(c3cccs3)Oc3ccccc32)cc1` (stereo not drawn)?
SUMO1-SIM PPI: 1; LMPTP block: 7; CSN deneddyl inh: 4; Scp1 inh: 0; DNMT1 inh: 83*; STEP inh: 0; DNMT1 interf DR: >99; DNMT1 inh conf: 72*; DNMT1 interf: -13

How did N#C/C(=C\c1ccc(N2CCOCC2)o1)C(=O)Nc1ccc(O)cc1 do in these assays?
SUMO1-SIM PPI: -40; LMPTP block: 17; CSN deneddyl inh: 182; Scp1 inh: 1; DNMT1 inh: 21; STEP inh: -2

What do the screens show for `CC(NC(=O)CSc1nc2sc3c(c2c(=O)n1-c1ccccc1)CCCC3)c1ccccc1` (stereo not drawn)?
SUMO1-SIM PPI: -5; LMPTP block: 5; CSN deneddyl inh: 5; Scp1 inh: -2; DNMT1 inh: 33; STEP inh: 9

What do the screens show for `Nc1ccc2nc3c(=O)n(C4CCCCC4)c(=O)[nH]c3nc2c1`?
SUMO1-SIM PPI: -21; LMPTP block: -2; CSN deneddyl inh: -77; Scp1 inh: -9; DNMT1 inh: 34; STEP inh: -60

What do the screens show for `O=C1NC(=S)SC1=Cc1ccccc1Cl`?
SUMO1-SIM PPI: 1; LMPTP block: 2; CSN deneddyl inh: 4; Scp1 inh: 5; DNMT1 inh: 3; STEP inh: -1

What do the screens show for `Clc1ccc2c(N/N=C/c3ccc(Br)cc3)ccnc2c1`?
SUMO1-SIM PPI: 1; LMPTP block: 5; CSN deneddyl inh: -18; Scp1 inh: -3; DNMT1 inh: 66*; STEP inh: 11; DNMT1 inh conf: 3; DNMT1 interf: 2

What do the screens show for `O=C(Nc1ccc(-c2nc3ncccc3o2)cc1)c1ccc([N+](=O)[O-])o1`?
SUMO1-SIM PPI: -17; LMPTP block: 4; CSN deneddyl inh: -6; Scp1 inh: -2; DNMT1 inh: 50*; STEP inh: 5; DNMT1 inh conf: -2; DNMT1 interf: -1

Results for CC(Sc1nc2ccc(Br)cc2[nH]1)C(=O)O (stereo not drawn) ?
SUMO1-SIM PPI: 3; LMPTP block: -1; CSN deneddyl inh: 7; Scp1 inh: -6; DNMT1 inh: 5; STEP inh: 1

How did Cc1ccc2cc3c(N)c4c(C)ccc(C)c4nc3nc2c1 do in these assays?
SUMO1-SIM PPI: -13; LMPTP block: 5; CSN deneddyl inh: -12; Scp1 inh: -7; DNMT1 inh: 72*; STEP inh: -7; DNMT1 interf DR: >99; DNMT1 inh conf: 25; DNMT1 interf: -8

How did CN(C)CCCN(C(=O)/C=C/c1cccs1)c1nc2ccc(F)cc2s1 do in these assays?
SUMO1-SIM PPI: -15; LMPTP block: 0; CSN deneddyl inh: 11; Scp1 inh: -6; DNMT1 inh: 5; STEP inh: 2

What do the screens show for `O=C(O)C1Oc2cc3ccccc3cc2O1`?
SUMO1-SIM PPI: 4; LMPTP block: 23; CSN deneddyl inh: 15; Scp1 inh: 50; DNMT1 inh: 55*; STEP inh: 16; DNMT1 inh conf: 5; DNMT1 interf: 4

What do the screens show for `COc1ccc(Nc2nc(N)nc(CSC(=S)N3CCCCC3)n2)cc1`?
SUMO1-SIM PPI: 4; LMPTP block: 1; CSN deneddyl inh: 6; Scp1 inh: -4; DNMT1 inh: -7; STEP inh: -1

What do the screens show for `CC(=O)c1cnc(N(C)C)s1`?
SUMO1-SIM PPI: -4; LMPTP block: -1; CSN deneddyl inh: 1; Scp1 inh: -6; DNMT1 inh: 0; STEP inh: -1

What do the screens show for `O=c1nc2c(O)cccn2c2c1c(=O)[nH]c1ccccc12`?
SUMO1-SIM PPI: 31; LMPTP block: 65*; CSN deneddyl inh: -33; Scp1 inh: 55*; DNMT1 inh: 105*; STEP inh: 57*; DNMT1 inh conf: 6; DNMT1 interf: 4

Results for CC(=O)c1cccc(OCC(O)CNCCOc2ccc(C)cc2)c1 (stereo not drawn) ?
SUMO1-SIM PPI: 3; LMPTP block: -1; CSN deneddyl inh: 1; Scp1 inh: -7; DNMT1 inh: 0; STEP inh: 3

Results for CCCC[N+](C)(C)CCC(=O)NC(C)(C)CS(=O)(=O)[O-] ?
SUMO1-SIM PPI: 1; LMPTP block: -1; CSN deneddyl inh: 0; Scp1 inh: 43; DNMT1 inh: 66*; STEP inh: 7; DNMT1 inh conf: 5; DNMT1 interf: 1

How did Cn1nc(SCC(=O)O)sc1=S do in these assays?
SUMO1-SIM PPI: -6; LMPTP block: -1; CSN deneddyl inh: -1; Scp1 inh: 0; DNMT1 inh: 6; STEP inh: -1

What do the screens show for `Cc1c(CC(=O)N[C@@H](CCCNC(N)=O)C(=O)O)c(=O)oc2cc3oc4c(c3cc12)CCCC4`?
SUMO1-SIM PPI: 2; LMPTP block: -1; CSN deneddyl inh: -7; DNMT1 inh: 0; STEP inh: 1

How did O=C(O)c1ccc(-c2ccc(/C=C3\NC(=O)N(Cc4ccc(Cl)cc4)C3=O)o2)cc1Cl do in these assays?
SUMO1-SIM PPI: 25; LMPTP block: 10; CSN deneddyl inh: 35; Scp1 inh: 81*; DNMT1 inh: 88*; STEP inh: 49*; DNMT1 interf DR: >99; DNMT1 inh conf: 60*; DNMT1 interf: -1

Results for Cc1cc(NC(=O)CSc2nnc(COc3ccccc3)n2Cc2ccco2)no1 ?
SUMO1-SIM PPI: -4; LMPTP block: -3; CSN deneddyl inh: 2; Scp1 inh: -4; DNMT1 inh: 7; STEP inh: -1

How did O=C(NN1CCOCC1)c1c(-c2ccccc2)sc2ccccc12 do in these assays?
SUMO1-SIM PPI: 5; LMPTP block: -2; CSN deneddyl inh: 6; Scp1 inh: -3; DNMT1 inh: 9; STEP inh: -1

Results for O=C(C[C@H]1C/C=C\C[C@H](Cc2ccc(F)cc2)C(=O)O[C@@H](c2ccccc2)CNC1=O)N[C@@H](CO)Cc1ccccc1 ?
SUMO1-SIM PPI: -2; LMPTP block: -1; CSN deneddyl inh: -1; Scp1 inh: -3; DNMT1 inh: 63*; STEP inh: -2; DNMT1 inh conf: 0; DNMT1 interf: -6

Screening results (PubChem)
